From ChEMBL document CHEMBL3739289, “Discovery, synthesis and structure-activity analysis of symmetrical 2,7-disubstituted fluorenones as urea transporter inhibitors” (Medchemcomm, 2015)
pIC50: −log10 of the molar value. Calls of active or inactive are those of the source. The rule behind the calls is not given here.

Experiments:
Urea transporter 1 = target: T1, Urea transporter 1 (Rattus norvegicus, UniProt P97689); test: Inhibition of UT-B in rat whole blood after 15 mins by RBC lysis assay; format: tissue-based
T1 sequence (P97689 whole entry): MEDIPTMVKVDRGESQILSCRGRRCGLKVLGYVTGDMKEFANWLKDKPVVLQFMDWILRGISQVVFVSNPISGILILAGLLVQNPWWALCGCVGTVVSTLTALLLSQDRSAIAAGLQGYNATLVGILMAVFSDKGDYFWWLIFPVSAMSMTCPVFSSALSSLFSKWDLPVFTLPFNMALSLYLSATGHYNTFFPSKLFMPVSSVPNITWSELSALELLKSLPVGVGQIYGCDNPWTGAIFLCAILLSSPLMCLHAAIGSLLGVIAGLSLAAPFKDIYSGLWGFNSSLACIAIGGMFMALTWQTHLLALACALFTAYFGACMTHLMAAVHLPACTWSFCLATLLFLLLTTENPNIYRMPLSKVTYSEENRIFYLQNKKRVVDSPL
How it was run: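 Whole rat blood diluted to ~1.5% hematocrit in PBS with 1.25 M acetamide. Erythrocytes exposed to compound for 15 min, then rapidly mixed with PBS. Lysis read as absorbance at 710 nm; % inhibition calculated relative to negative and positive controls.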

Urea transporter 2 = target: T2, Urea transporter 2 (Rattus norvegicus, UniProt Q62668); test: Inhibition of rat UT-A1 expressed in MDCK-UT-A1-AQP1-YFP cells after 15 mins by fluorescence assay; format: cell-based
T2 sequence (Q62668 whole entry): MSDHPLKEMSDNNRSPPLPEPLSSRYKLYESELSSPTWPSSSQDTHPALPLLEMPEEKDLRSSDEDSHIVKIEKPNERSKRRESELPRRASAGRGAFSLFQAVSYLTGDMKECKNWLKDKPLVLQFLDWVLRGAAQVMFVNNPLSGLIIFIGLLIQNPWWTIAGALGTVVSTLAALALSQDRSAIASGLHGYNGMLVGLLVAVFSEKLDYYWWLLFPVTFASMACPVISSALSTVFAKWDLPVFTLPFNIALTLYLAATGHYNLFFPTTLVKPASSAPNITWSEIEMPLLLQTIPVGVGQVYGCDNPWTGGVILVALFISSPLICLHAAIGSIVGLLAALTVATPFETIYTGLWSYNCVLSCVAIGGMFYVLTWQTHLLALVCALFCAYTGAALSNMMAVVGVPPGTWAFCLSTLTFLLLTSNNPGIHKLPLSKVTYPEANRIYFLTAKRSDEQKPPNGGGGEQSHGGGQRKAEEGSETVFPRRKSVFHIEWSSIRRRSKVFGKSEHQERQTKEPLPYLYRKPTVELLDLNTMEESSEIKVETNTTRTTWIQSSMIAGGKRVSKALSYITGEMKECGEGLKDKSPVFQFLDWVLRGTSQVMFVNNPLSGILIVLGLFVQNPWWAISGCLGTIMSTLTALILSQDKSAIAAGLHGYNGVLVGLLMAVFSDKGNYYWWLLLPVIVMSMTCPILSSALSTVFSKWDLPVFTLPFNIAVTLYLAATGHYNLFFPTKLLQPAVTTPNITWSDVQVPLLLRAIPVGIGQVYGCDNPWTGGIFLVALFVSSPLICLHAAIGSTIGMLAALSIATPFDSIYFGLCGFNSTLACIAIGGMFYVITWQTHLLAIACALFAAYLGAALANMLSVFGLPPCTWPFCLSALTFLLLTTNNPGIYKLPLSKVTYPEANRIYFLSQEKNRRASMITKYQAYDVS

[1] = Drug metabolism in rat liver microsomes assessed as cytochrome P450 monooxygenase-mediated oxidation by LC/MS analysis; format: ADME
How it was run: (§1)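 Compounds incubated with rat liver microsomes plus NADPH for up to 60 min. Parent loss and metabolite appearance followed by LC/MS.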

[2] = Metabolic stability in rat liver microsomes assessed as compound remaining after 15 mins by RP-HPLC analysis in presence of NADPH; format: ADME; details: read-out: Stability; how it was run: as §1
[3] = target: T3, Urea transporter 2 (Rattus norvegicus) (UniProt Q62668); test: Inhibition of rat UT-A1 expressed in MDCK-UT-A1-AQP1-YFP cells after 40 secs by fluorescence assay; format: cell-based
T3 sequence (whole entry): T2 sequence (Q62668 whole entry)

[4] = target: T3, Urea transporter 2 (Rattus norvegicus); test: Non competitive inhibition of rat UT-A1 expressed in MDCK-UT-A1-AQP1-YFP cells at IC50 after 15 mins by fluorescence assay in presence of urea; format: cell-based
[5] = target: T3, Urea transporter 2 (Rattus norvegicus); test: Reversible inhibition of rat UT-A1 expressed in MDCK-UT-A1-AQP1-YFP cells at IC50 measured 15 mins post compound washout by fluorescence assay; format: cell-based
Liver microsome = test: Drug metabolism in rat liver microsomes assessed as [M+ H-16] formation by LC/MS analysis; format: ADME; details: TDE = time-dependent effect
How it was run: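 Rat liver microsomes incubated with compound in presence of NADPH; disappearance of parent and appearance of metabolite followed by LC/MS over 60 min.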

[6] = Drug level in 1M NaOH treated with compound-18 assessed as compound formation; format: physicochemical

| pIC50 (Urea transporter 1) | pIC50 (Urea transporter 2) | Structure (SMILES) | also measured |
| --- | --- | --- | --- |
| 4.70 | 4.74 | CC(=O)Nc1cccc(C(=O)c2cccc(NC(C)=O)c2)c1 | Drug metabolism [1]: metabolite_notdetected; remaining at 0.25 h [2]: > 80% |
| 4.52 | 4.70 | [N-]=[N+]=NCC(=O)Nc1ccc2c(c1)C(=O)c1cc(NC(=O)CN=[N+]=[N-])ccc1-2 | – |
| 5.30 | 4.82 | CCC(=O)Nc1ccc2c(c1)C(=O)c1cc(NC(=O)CC)ccc1-2 | – |
| 5.92 | 5.70 | NC(=O)Nc1ccc2c(c1)C(=O)c1cc(NC(N)=O)ccc1-2 | – |
| < 4.30 | < 4.30 | CCCC(=O)Nc1ccc2c(c1)C(=O)c1cc(NC(=O)CCC)ccc1-2 | – |
| 4.30 | 4.74 | CC(C)C(=O)Nc1ccc2c(c1)C(=O)c1cc(NC(=O)C(C)C)ccc1-2 | – |
| < 4.30 | 4.52 | O=C(O)/C=C\C(=O)Nc1ccc2c(c1)C(=O)c1cc(NC(=O)/C=C\C(=O)O)ccc1-2 | – |
| < 4.30 | < 4.30 | Nc1cccc(C(=O)c2cccc(N)c2)c1 | – |
| 5.00 | 4.52 | O=C(CBr)Nc1ccc2c(c1)C(=O)c1cc(NC(=O)CBr)ccc1-2 | – |
| 5.60 | 5.82 | CS(=O)(=O)Nc1ccc2c(c1)C(=O)c1cc(NS(C)(=O)=O)ccc1-2 | – |

The remaining lines, values behind:

| Structure (SMILES) | pIC50 (Urea transporter 1) | pIC50 (Urea transporter 2) | also measured |
| --- | --- | --- | --- |
| O=C(COCc1ccccc1)Nc1ccc2c(c1)C(=O)c1cc(NC(=O)COCc3ccccc3)ccc1-2 | < 4.30 | < 4.30 | – |
| O=C1c2cc(NC(=O)C(F)(F)F)ccc2-c2ccc(NC(=O)C(F)(F)F)cc21 | 5.12 | 5.00 | – |
| O=C1c2cc(N3CCCS3(=O)=O)ccc2-c2ccc(N3CCCS3(=O)=O)cc21 | < 4.30 | < 4.30 | – |
| O=C(CO)Nc1ccc2c(c1)C(=O)c1cc(NC(=O)CO)ccc1-2 | 4.60 | 4.70 | – |
| O=C(COCc1ccccc1)Nc1cccc(C(=O)c2cccc(NC(=O)COCc3ccccc3)c2)c1 | < 4.30 | < 4.30 | – |
| O=C1c2cc([N+](=O)[O-])ccc2-c2ccc([N+](=O)[O-])cc21 | < 4.30 | < 4.30 | – |
| CC(=O)Nc1ccc2c(c1)C(=O)c1cc(NC(C)=O)ccc1-2 | 5.82 | 6.00 | Drug metabolism [1]: metabolite_notdetected; remaining at 0.25 h [2]: 60%; inhibition [3]: Active; inhibition [4]: Active; inhibition [5]: Active; Drug metabolism (Liver microsome): tde |
| CC(=O)Nc1ccc2c(c1)C(=NO)c1cc(NC(C)=O)ccc1-2 | 4.60 | 4.92 | Drug metabolism [1]: metabolite_notdetected; remaining at 0.25 h [2]: > 80% |
| CC(=O)Nc1ccc2c(c1)S(=O)(=O)c1cc(NC(C)=O)ccc1-2 | 5.70 | 4.82 | Drug metabolism [1]: metabolite_notdetected; remaining at 0.25 h [2]: > 80% |
| CC(=O)Nc1ccc2c(c1)C(O)c1cc(NC(C)=O)ccc1-2 | 4.70 | < 4.30 | – |
| COCCOCC(=O)Nc1ccc2c(c1)C(=O)c1cc(NC(=O)COCCOC)ccc1-2 | 4.30 | < 4.30 | – |
| CS(=O)(=O)Nc1cccc(C(=O)c2cccc(NS(C)(=O)=O)c2)c1 | 4.52 | < 4.30 | – |
| Nc1ccc2c(c1)C(=O)c1cc(N)ccc1-2 | < 4.30 | < 4.30 | – |
| CC(=O)/N=C1\C=CC2=c3ccc(NC(C)=O)cc3=CC2=C1 | – | – | Drug metabolism [6]: metabolite_detected |
